Results on seven compounds are retold here after ChEMBL document CHEMBL2412970, “Synthesis and anticancer activity of 2,4-disubstituted furo[3,2-b]indole derivatives” (Eur J Med Chem, 2013).

Assay [1] concerns A498. As to the kind of experiment: Ratio of YC-1 IC50 to compound IC50 for human A498 cells after 48 hrs by MTT assay. It is filed as functional. For orientation: Formazan colour is commonly taken as a measure of viable cells.
The subject of the next assay is Detroit 551. As to the kind of experiment: Cytotoxicity against human Detroit 551 cells after 48 hrs by MTT assay. It is filed as cell-based. As to conditions: Detroit 551, 48 h.
Assay [2] deals with A498. As to the kind of experiment: Cytotoxicity against human A498 cells after 48 hrs by MTT assay. It is filed as functional, cell-based. As to conditions: A498, 48 h.
The next assay deals with COLO 205. As to the kind of experiment: Cytotoxicity against human COLO205 cells after 48 hrs by MTT assay. It is filed as functional, cell-based. Conditions: COLO 205, 48 h. The method in brief:
(§1)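 Cells were treated with a range of concentrations for 48 h. Viability was read by MTT: formazan was dissolved in DMSO and absorbance read at 570 nm. Untreated or 0.1% DMSO cells served as control. Data are mean from three independent experiments. HL-60, H460 and COLO 205 were kept in RPMI-1640 with 10% FBS and penicillin/streptomycin.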

Assay [3] is described as follows: Cytotoxicity against human Hep3B cells after 48 hrs by MTT assay. It is filed as functional, cell-based, Hep 3B2.
A short description of assay [4]: Cytotoxicity against human H460 cells after 48 hrs by MTT assay. Conditions: NCI-H460, 48 h. It is filed as functional, cell-based. An outline of the steps: as §1
A further assay deals with HL-60. As to the kind of experiment: Cytotoxicity against human HL60 cells after 48 hrs by MTT assay. It is filed as functional, cell-based. As to conditions: HL-60, 48 h. An outline of the steps: as §1

For `OCc1cc2c(o1)c1ccccc1n2Cc1ccccc1`, in the assay with A498 [1], the “Ratio IC50” value came out at 1.5. For the same compound, the IC50 (in general, the concentration that gives 50% inhibition) in the assay on Detroit 551 was over 50 µM; in the assay on A498 [2] it was 0.24 µM; in the assay with COLO 205, 30.6 µM; in assay [3] it was 50 µM; in assay [4] it was over 50 µM; in the assay on HL-60, over 50 µM.
As for `COC(=O)c1ccc(Cn2c3ccccc3c3oc(C(=O)OC)cc32)cc1`, the IC50 (in the assay on Detroit 551; in the assay with A498 [2]; in the assay with COLO 205; in assay [3]; in assay [4]; in the assay with HL-60) was over 50 µM in each case.
As for `Cn1c2ccccc2c2oc(CO)cc21`, the IC50 is over 50 µM in the assay with Detroit 551; 4.6 µM in the assay with A498 [2]; over 50 µM in the assay with COLO 205; over 50 µM in assay [3]; 50 µM in assay [4]; over 50 µM in the assay with HL-60.
With `OCc1cc2c(o1)c1ccccc1n2Cc1ccccc1F`, the concentration for half-maximal inhibition (IC50) in the assay on Detroit 551 was over 50 µM; with A498 [2] it was 0.43 µM; with COLO 205, 40.9 µM; in assay [3] it was 50 µM; in assay [4] it was over 50 µM; in the assay with HL-60, over 50 µM.
For `O=C(O)c1cc2[nH]c3ccccc3c2o1`, the IC50 (in the assay on Detroit 551; with A498 [2]; in the assay on COLO 205; in assay [3]; in assay [4]; with HL-60) was over 50 µM throughout.
For `OCc1cc2c(o1)c1ccccc1n2Cc1ccc(CO)[se]1`, the “Ratio IC50” value in the assay on A498 [1] is on record as 1.5. For the same compound, the IC50 in the assay with Detroit 551 is over 50 µM; in the assay on A498 [2], 0.23 µM; in the assay with COLO 205 it was over 50 µM; in assay [3] it was over 50 µM; in assay [4], over 50 µM; in the assay on HL-60, over 50 µM.
On to `COC(=O)c1cc2c(o1)c1ccccc1n2Cc1cccc(F)c1`, for which the IC50 (with Detroit 551; in the assay with A498 [2]; in the assay with COLO 205; in assay [3]; in assay [4]; in the assay with HL-60) was over 50 µM throughout.
